# Data taken from PubChem BioAssay AID449757 (Broad Institute, 2010).
# Calls of active or inactive are those of the source.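 Rule for the calls: active = compounds whose fitted caspase activation midpoint falls no more than tenfold above the top tested dose; inconclusive = flat fit with activity between 30 and 70 percent, or failed fit; inactive = the rest.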
# Test system: MEF Flag-A1-IRES-BIM, caspase-Glo luminescence, 3 h
# Assay: caspase activation in A1/BIM-primed MEFs, dose response, A1 (Bcl2A1) inhibitor project, cell-based, alternate construct, luminescence (AID 449757)
# Method in brief: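 Assay system: mouse embryonic fibroblasts primed via Flag-A1-IRES-BIM expression construct; quantity: 2500 cells per well, seeded one day before compound; medium: RPMI-1640 growth medium with 10% FBS; doses: 100 nL compound added per well by pin transfer; timing: 3-h compound at 37 °C, 30-min cooling, 1-h reagent at RT; measured by: CaspaseGlo luminescence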
row,Compound,AC50
1,CCOc1cc(/C=C\[N+](=O)[O-])ccc1OCC(=O)Nc1ccccc1C,6.53 µM
2,Cc1ccc(C(=O)/C=C\C(=O)c2ccc(C)cc2)cc1,36.7 µM
3,CCc1ccc(NC(=O)c2nc(S(=O)(=O)Cc3ccccc3)ncc2Cl)cc1,> 35 µM (inactive)
4,O=[N+]([O-])/C=C/c1ccc2c(ccn2Cc2ccccc2)c1,13.4 µM
5,COc1cc(C(=O)Nc2cc3c(cc2N2CCCCC2)n(C)c(=O)n3C)cc(OC)c1OC,> 35 µM (inactive)
6,O=C(Nc1ccc2oc(-c3ccccc3)nc2c1)c1ccccc1F,> 35 µM (inactive)
7,C=C1/C=C(\C)[C@](C)(O)C[C@H](O)CC(=O)[C@H](O)[C@@H](O)[C@H](C)C[C@H](C)OC(=O)/C(C)=C/CC/C=C/[C@@H]2O[C@H]2C[C@H](C)C1,> 35 µM (inactive)
8,COc1ccc(C2CC(c3c(O)cc(C)oc3=O)=NCCS2)c(OC)c1 (stereo not drawn),> 35 µM (inactive)
9,CCOc1ccc(N2C(=O)/C(=C\c3ccc(O)c(OC)c3)S(=O)(=O)C2c2cccc([N+](=O)[O-])c2)cc1 (stereo not drawn),> 35 µM (inactive)
10,O=C(Cn1c(C(F)(F)F)nc2ccccc21)N=Nc1c(O)[nH]c2ccc(Br)cc12,29.8 µM
11,O=C(NC[C@H]1CCCO1)c1cccc2c1C(=O)c1ccc(-c3ccc(F)cc3OCc3ccccc3)cc1S2(=O)=O,> 35 µM (inactive)
12,O=C(/C=C/c1ccc(F)cc1)NC(=S)Nc1ccccc1C(=O)NC1CCCCC1,> 35 µM (inactive)
13,CCCCNC(=O)c1ccc(Cn2c(=S)[nH]c3c([nH]c4ccc(OC)cc43)c2=O)cc1,4.77 µM
14,Cc1ccc(S(=O)(=O)N(C)Cc2ccc(C(=O)N/N=C/c3ccc(OC(F)F)cc3)cc2)cc1,> 35 µM (inactive)
15,Cc1ccc(N(Cc2cc(=O)[nH]c3ccccc23)C(=O)CCl)cc1,> 35 µM (inactive)
16,CCc1ccc2nc(N(CCCN(C)C)C(=O)c3ccc(S(=O)(=O)N4CCc5ccccc5C4)cc3)sc2c1,> 35 µM (inactive)
17,COc1ccc(-c2ccc3c(c2)S(=O)(=O)c2cccc(C(=O)NC[C@@H]4CCCO4)c2C3=O)cc1OC,> 35 µM (inactive)
18,O=C(NCCc1ccccc1)C(c1cccs1)N(C(=O)CCl)c1ccc(Cl)cc1 (stereo not drawn),13.3 µM
19,Cc1ccc(C(=O)COC(=O)c2ccc3c(c2)C(=O)N(c2cccc4ncccc24)C3=O)cc1,36.1 µM
20,CCOC(=O)COc1ccccc1/C=C\[N+](=O)[O-],10.5 µM
21,CCOc1cccc(C(=O)Nc2cccc(-c3nnc(-c4ccc(C)cc4)o3)c2)c1,8.37 µM

row,Compound,AC50
1,CC(C)N=c1scc(-c2ccco2)n1/N=C/c1ccc(O)c(O)c1,> 35 µM (inactive)
2,COc1ccccc1CCNC(C)CCc1ccc(O)cc1 (stereo not drawn),> 35 µM (inactive)
3,COc1ccccc1-c1cc(C(F)(F)F)nc(S(=O)(=O)CCCC(=O)NC(C)C)n1,8.84 µM
4,Cc1occc1-c1nnc(SCC(=O)NCCc2ccccc2)n1Cc1ccccc1,> 35 µM (inactive)
5,COc1ccc(S(=O)(=O)N2CC(O)CC2C(=O)OCC(=O)Nc2ccc(Cl)cn2)cc1 (stereo not drawn),> 35 µM (inactive)
6,Cc1ccc(NC(=S)NC(NC(=O)Cc2cccc3ccccc23)C(Cl)(Cl)Cl)cc1 (stereo not drawn),20.2 µM
7,Cc1[nH]nc2nc(SCC(=O)NCCC3=CCCCC3)n(-c3ccc(Br)cc3)c(=N)c12,17.1 µM
8,Cc1ccc(-c2nc(NC(=O)c3nn(C)cc3[N+](=O)[O-])sc2C)cc1C,3.62 µM
9,Cc1ccc2c(c1)c(C1=c3ccccc3=NC1=O)c(O)n2C,> 35 µM (inactive)
10,O=C(NC1CCCCC1)C(c1ccc(F)cc1)N(CCc1ccccc1)C(=O)CN1C(=O)c2ccccc2S1(=O)=O (stereo not drawn),7.6 µM
11,COc1cc2cnc(-c3ccccc3)c(-c3cccc(C(F)(F)F)c3)c2cc1OC,> 35 µM (inactive)
12,O=[N+]([O-])/C=C/c1cn(Cc2ccc(Cl)cc2)c2ccccc12,15.9 µM
13,COc1ccc2[nH]c3c(=O)n(/N=C/[C@H]4C(C)C=C(C)CC4C)c(=O)[nH]c3c2c1 (stereo partly drawn),11 µM
14,COc1ccc(NC(=O)C(=O)N/N=C\c2ccc(CNC(=O)C(=O)Nc3ccc(C)c(C)c3)o2)c(OC)c1,26.1 µM
15,O=C(NCc1ccccc1Br)c1cccc2c1C(=O)c1ccc(-c3ccc(OC(F)(F)F)cc3)cc1S2(=O)=O,> 35 µM (inactive)
16,COc1ccc(-c2cc3ccccc3oc2=O)cc1NC(=S)NC(=O)c1ccc2c(c1)OCCO2,6.36 µM
17,O=S1(=O)CCOC[C@H](CC2CCCCC2)N1Cc1cccc(Cl)c1,> 35 µM (inactive)
18,CCCc1ccc(OCc2ccc(C(=O)N/N=C/c3cccc([N+](=O)[O-])c3)o2)c(OC)c1,6.57 µM
19,CC(C)c1cccc(-c2ccc3c(c2)S(=O)(=O)c2cccc(C(=O)NC4CCCC4)c2C3=O)c1,> 35 µM (inactive)
20,CCOC(=O)/C=c1\s/c(=C\c2ccc(C(=O)OC)cc2)c(=O)n1CC(=O)Nc1ccccc1,> 35 µM (inactive)
21,CC1(C)C[C@H](O)[C@]2(CO)[C@H](O)C[C@]3(C)C(=CCC4[C@@]5(C)CC[C@H](O)C(C)(C)C5CC[C@]43C)[C@@H]2C1 (stereo partly drawn),> 35 µM (inactive)

row,Compound,AC50
1,O=c1c(Cl)c(Cl)cnn1Cc1ccccc1Cl,> 35 µM (inactive)
2,N#Cc1c(C(F)(F)F)cc(-c2ccccc2)nc1SCC(=O)Nc1sc2c(c1C#N)CCC2,> 35 µM (inactive)
3,Cc1ccc(NC(=O)c2cc(N3C(=O)C=CC3=O)ccc2N2CCOCC2)cc1Cl,15.8 µM
4,CC(=O)OC(C)(C)/C=C/C(=O)[C@](C)(O)C1[C@H](O)C[C@@]2(C)C3CC=C4C(C[C@H](O)C(=O)C4(C)C)[C@]3(C)C(=O)C[C@]12C (stereo partly drawn),> 35 µM (inactive)
5,CC1=CC(=O)C(C(C)C)=C/C1=N/OS(=O)(=O)c1ccccc1,6.53 µM
6,COc1ccc(OC[C@@H](O)CNC(=O)c2cccc3c2C(=O)c2ccc(-c4ccc(F)cc4OCc4ccccc4)cc2S3(=O)=O)cc1,> 35 µM (inactive)
7,COc1ccc(NC(=S)NC(NC(=O)/C=C/c2ccccc2)C(Cl)(Cl)Cl)cc1 (stereo not drawn),> 35 µM (inactive)
8,O=C(Oc1cccc(/C=N/Nc2nc(Nc3ccccc3)nc(N3CCOCC3)n2)c1)c1ccco1,> 35 µM (inactive)
9,CN(C)C/C=C(\c1ccc(Br)cc1)c1cccnc1,> 35 µM (inactive)
10,COC(=O)c1ccc2c(=O)n(Cc3ccc4c(c3)OCO4)c(=S)[nH]c2c1,> 35 µM (inactive)
11,COc1cc(NC(=O)c2cccs2)ccc1NC(=O)c1cc2ccccc2o1,> 35 µM (inactive)
12,CCOc1ccc2nc(NCCNC(=O)Nc3cccc(C)c3)c(C#N)cc2c1,33.9 µM
13,COc1ccc(NC(=O)c2cccc3c2C(=O)c2ccc(-c4ccc(F)cc4OCc4ccccc4)cc2S3(=O)=O)cc1,> 35 µM (inactive)
14,CCOC(=O)/C(=C\c1ccc(OC(F)F)cc1)C1=Nn2c(nnc2-c2ccc(Cl)cc2)SC1,4.71 µM
15,O=C(CCl)N=c1sccn1Cc1ccccc1Cl,> 35 µM (inactive)
16,COc1cc(/C=C2/C(=N)N3C=CSC3=NC2=O)ccc1OCCCOc1cc(C)ccc1C,16.2 µM
17,CCN(C(=O)CCN1C(=O)c2ccccc2S1(=O)=O)c1ccccc1,> 35 µM (inactive)
18,COc1cc(SC#N)ccc1N=Cc1c(C)[nH]n(-c2ccc(C)cc2)c1=O,25.3 µM
19,COC(=O)[C@@]1(C)CC[C@]2(C)CC[C@@]3(C)C(=CC(=O)C4[C@@]5(C)CC[C@H](O)C(C)(C)[C@@H]5CC[C@]43C)[C@H]2C1 (stereo partly drawn),> 35 µM (inactive)
20,CCn1c(SCC(=O)c2ccccc2)nnc1-c1cc2cc(Br)ccc2o1,> 35 µM (inactive)
21,C=CC(=O)Nc1ccc(CN2C(=O)N(c3c(Cl)c(OC)cc(OC)c3Cl)Cc3cnc(NCCCCN(CC)CC)nc32)cc1,> 35 µM (inactive)
